Source: ChEMBL document CHEMBL1149285, “Identification of novel parasitic cysteine protease inhibitors using virtual screening. 1. The ChemBridge database” (J Med Chem, 2004)
pEC50, pIC50: −log10 of the molar value. Activity calls are given as the source filed them. The rule behind the calls is not given here.

Tests used:
[1] = target: T1, Cysteine protease falcipain-3 (Plasmodium falciparum, UniProt Q9NBA7); assay: Inhibition of Plasmodium falciparum recombinant falcipain-3
T1 sequence (Q9NBA7 whole entry): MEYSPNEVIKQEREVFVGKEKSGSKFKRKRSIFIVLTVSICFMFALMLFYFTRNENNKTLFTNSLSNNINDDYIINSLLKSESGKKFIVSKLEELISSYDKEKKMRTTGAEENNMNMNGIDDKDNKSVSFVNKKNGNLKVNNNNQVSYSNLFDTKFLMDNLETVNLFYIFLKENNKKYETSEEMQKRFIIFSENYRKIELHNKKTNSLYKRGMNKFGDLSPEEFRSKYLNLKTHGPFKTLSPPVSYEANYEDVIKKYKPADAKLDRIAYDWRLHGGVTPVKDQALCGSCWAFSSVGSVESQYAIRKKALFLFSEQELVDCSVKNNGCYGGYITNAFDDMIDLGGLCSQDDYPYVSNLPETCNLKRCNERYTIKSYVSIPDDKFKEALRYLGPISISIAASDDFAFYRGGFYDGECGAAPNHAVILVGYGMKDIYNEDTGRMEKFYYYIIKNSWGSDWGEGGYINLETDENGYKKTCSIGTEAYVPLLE
Procedure, shortened: (§1)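 Equal amounts of recombinant enzyme preincubated 30 min at room temperature with serial inhibitor dilutions from DMSO stocks (DMSO at most 1% in assay) in 100 mM sodium acetate pH 5.5, 10 mM dithiothreitol. Z-Leu-Arg-AMC then added to 25 μM final; fluorescence followed 15 min at room temperature. IC50 taken from percent activity versus concentration plots.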

Vero = assay: Cytotoxicity against Vero cells at 23.8 ug/mL by Neutral red assay; assay type: cell-based; settings: chlorocebus sabaeus
Procedure, shortened: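 VERO monkey kidney […] exposed to compounds alongside the antiparasitic assays, viability by Neutral Red uptake; highest concentration tested 23.8 μg/mL; IC50 computed from growth inhibition curve.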

Falcipain 2 = target: T2, Falcipain 2 (Plasmodium falciparum, UniProt Q9N6S8); assay: Inhibition of Plasmodium falciparum recombinant falcipain-2; procedure, shortened: as §1
T2 sequence (Q9N6S8 whole entry): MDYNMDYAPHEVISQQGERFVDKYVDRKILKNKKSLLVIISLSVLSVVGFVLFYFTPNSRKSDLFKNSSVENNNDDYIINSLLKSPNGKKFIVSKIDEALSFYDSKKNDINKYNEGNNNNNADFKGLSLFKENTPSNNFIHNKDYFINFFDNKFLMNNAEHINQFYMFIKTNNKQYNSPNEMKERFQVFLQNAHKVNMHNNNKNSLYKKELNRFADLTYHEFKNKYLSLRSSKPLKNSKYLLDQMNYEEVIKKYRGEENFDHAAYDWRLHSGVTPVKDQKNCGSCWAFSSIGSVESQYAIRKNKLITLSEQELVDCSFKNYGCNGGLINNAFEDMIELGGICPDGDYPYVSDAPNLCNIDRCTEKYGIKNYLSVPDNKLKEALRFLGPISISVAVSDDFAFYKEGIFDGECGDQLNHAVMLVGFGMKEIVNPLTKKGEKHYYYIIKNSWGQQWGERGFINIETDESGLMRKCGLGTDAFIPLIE

[2] = target: T3, Cysteine protease (Leishmania donovani) (UniProt Q95WR6); assay: Inhibition of Leishmania donovani cysteine protease
T3 sequence (whole entry): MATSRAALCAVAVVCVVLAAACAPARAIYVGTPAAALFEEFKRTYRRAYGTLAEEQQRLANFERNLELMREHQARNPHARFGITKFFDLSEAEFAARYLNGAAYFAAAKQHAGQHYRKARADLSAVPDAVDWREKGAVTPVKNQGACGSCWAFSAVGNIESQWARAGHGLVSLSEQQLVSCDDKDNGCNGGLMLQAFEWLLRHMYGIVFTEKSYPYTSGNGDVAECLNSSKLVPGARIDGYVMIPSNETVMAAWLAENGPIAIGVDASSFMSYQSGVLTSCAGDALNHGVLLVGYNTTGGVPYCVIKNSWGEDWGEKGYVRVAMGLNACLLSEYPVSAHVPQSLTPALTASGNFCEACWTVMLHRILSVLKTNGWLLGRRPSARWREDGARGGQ

Leishmania donovani = assay: Antileishmanial activity against Leishmania donovani promastigotes after 72 hrs by Alamar blue assay; assay type: functional, organism-based
Procedure, shortened: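 L. donovani promastigote culture at 2 × 10⁶ cells/mL given diluted compounds, incubated 72 h at 26 °C; growth read by Alamar blue. Pentamidine and amphotericin B as reference agents; IC50 computed from growth inhibition curve.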

Plasmodium falciparum [3] = assay: Antiplasmodial activity against chloroquine-resistant Plasmodium falciparum W2 as LDH activity after 48 hrs; assay type: functional, organism-based; settings: W2, 48 h
Procedure, shortened: (§2)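 Asynchronous P. falciparum cultures (2% hematocrit, 2% parasitemia) were exposed to compound dilutions prepared in DMSO. They were incubated 48 h at 37 °C in a humidified chamber under 90% N2, 5% CO2, 5% O2. Growth was read as parasite lactate dehydrogenase activity using Malstat reagent. Medium-only and erythrocyte-only wells were included, with chloroquine and artemisinin as positive and DMSO as negative controls.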

Plasmodium falciparum [4] = assay: Antiplasmodial activity against chloroquine-sensitive Plasmodium falciparum D6 after 48 hrs as LDH reporter activity; assay type: functional, organism-based; settings: D6, 48 h; procedure, shortened: as §2

SMILES	pIC50 [1]	Activity (Vero)	pIC50 (Falcipain 2)	Activity [2]	Activity (Leishmania donovani)	pEC50 (Plasmodium falciparum [3])	pEC50 (Plasmodium falciparum [4])	pIC50 (Leishmania donovani)
O=C(N/N=C/c1ccc(/C=N/NC(=O)c2ccccc2O)cc1)c1ccccc1O	4.56	Non-toxic	5.66	inactive	inactive	4.46	4.51	
O=C(N/N=C/c1ccccc1O)c1cccc(C(=O)N/N=C/c2ccccc2O)n1	4.98	Non-toxic	5.15	inactive	inactive	5.21	5.43	
O=C(CSc1ccc2ccccc2n1)N/N=C/c1ccc(O)cc1O	< 4.30	Non-toxic	4.20	inactive	inactive	4.17	4.49	
C[C@@H]1CC[C@H]2[C@@H](C)C(=O)O[C@@H]3O[C@@]4(C)CC[C@@H]1[C@]32OO4 [ARTEMISININ]						7.77	7.92	
CCN(CC)CCCC(C)Nc1ccnc2cc(Cl)ccc12 (configuration not stated) [CHLOROQUINE]						6.55	8.05	
N#CCC(=O)N/N=C\c1ccc(OCC(=O)Nc2ccc(F)cc2)cc1	< 4.30	Non-toxic	5.24	inactive	inactive	4.17	4.23	
COC(=O)c1ccccc1NC(=O)COC(=O)CSc1nc(C)cc(C)n1	4.92	Non-toxic	5.21	inactive	inactive	4.21	4.21	
C[C@@H]1[C@H](O)[C@@H](C)/C=C/C=C/C=C/C=C/C=C/C=C/C=C/[C@H](O[C@@H]2O[C@H](C)[C@@H](O)[C@H](N)[C@@H]2O)C[C@@H]2O[C@](O)(C[C@@H](O)C[C@@H](O)[C@H](O)CC[C@@H](O)C[C@@H](O)CC(=O)O[C@H]1C)C[C@H](O)[C@H]2C(=O)O [AMPHOTERICIN B]								6.80
C/C(=N\NS(=O)(=O)c1ccc(C)cc1)c1c(O)c2ccccc2oc1=O	4.86	Non-toxic	5.41	inactive	inactive	4.19	4.19	
O=C(NCc1ccc(/C=c2/sc3n(c2=O)CCN=3)o1)C(=O)Nc1ccccc1	4.93	Non-toxic	5.21	inactive	inactive	< 4.22	< 4.22	
OC[C@@H](O)/C=N/Nc1nc(Nc2ccccc2)nc(Nc2ccccc2)n1	< 4.30	Non-toxic	< 4.30	inactive		5.48	5.60	5.72
Oc1ccc(Nc2nc(-c3cccnc3)cs2)cc1	< 4.30	Non-toxic	4.65	inactive		4.30	4.28	4.94
N=C(N)c1ccc(OCCCCCOc2ccc(C(=N)N)cc2)cc1 [PENTAMIDINE]								5.70
O=C(CSc1nnnn1-c1ccccc1)Nc1ccc(-n2cnnn2)cc1	5.27	Non-toxic	5.12	inactive	inactive	4.30	4.20	
Oc1ccc(/C=N/CC/N=C/c2ccc(O)cc2O)c(O)c1	< 4.30	Non-toxic	4.68	inactive	inactive	4.13	4.33	
CC(C)C[C@H](NC(=O)[C@H]1O[C@@H]1C(=O)O)C(=O)NCCCCN=C(N)N [E-64]	7.46		7.82					
CCCS(=O)(=O)N1CCN(S(=O)(=O)c2ccc3ccccc3c2)CC1	4.53	Non-toxic	4.91	inactive	inactive	< 4.21	< 4.21	
O=C(Nc1cccc(O)c1)c1cccc(S(=O)(=O)Nc2cccc(O)c2)c1	< 4.30	Non-toxic	< 4.30	inactive		4.42	4.45	6.52
CCCc1cc(O)nc(SCC(=O)Nc2ccccc2)n1				inactive	inactive	< 4.11	< 4.11	
OC[C@H](O)/C=N/Nc1nc(Nc2ccccc2)nc(N2CCCCC2)n1	< 4.30	Non-toxic	4.26	inactive		5.28	5.32	5.44
CCCc1cc(=O)[nH]c(SCC(=O)Nc2ccccc2)n1	< 4.30	Non-toxic	4.22					
CCOP(=O)(CC(=O)NNC(=O)Nc1cccc2ccccc12)OCC	< 4.30	Non-toxic	4.27	inactive	inactive	4.39	4.28	
O=C(CNC(=O)[C@@H]1COc2ccccc2O1)N/N=C/c1cccs1	< 4.30	Non-toxic	4.58	inactive	inactive	4.16	4.16	
